Experimental findings from ChEMBL document CHEMBL1177643, “Synthesis, DNA-binding ability and anticancer activity of benzothiazole/benzoxazole-pyrrolo[2,1-c][1,4]benzodiazepine conjugates” (Bioorg Med Chem, 2010) are described below.

Assay [1] deals with A-375. Kind of assay: Cell cycle arrest in human A375 cells assessed as accumulation at G2/M phase at 0.5 uM after 24 hrs using propidium iodide staining by flow cytometry. The class given is functional. The procedure, abridged:
(§1)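 A375 cells (5×10^5) grown 24 h, then exposed to compound 24 h (DMSO control). Trypsin–EDTA harvest, fixed in ice-cold 70% ethanol at 4 °C 30 min, RNase A 37 °C 30 min, propidium iodide staining. DNA content measured by flow cytometry on 20,000 events, gated as sub-G1/G0, G1, S and G2/M.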
For orientation: Flow cytometry measures light scatter and fluorescence of single cells or particles in a stream.

Assay [2] deals with A-375. Kind of assay: Cell cycle arrest in human A375 cells assessed as accumulation at G0 phase at 0.5 uM after 24 hrs using propidium iodide staining by flow cytometry. The format is functional. The procedure, abridged: as §1
Assay [3] has as its system A-375. The assay is described as follows: Cell cycle arrest in human A375 cells assessed as accumulation at sub-G0 phase at 1 uM after 24 hrs using propidium iodide staining by flow cytometry. The format is functional. The procedure, abridged: as §1
In assay [4] the test system is A-375. Kind of assay: Cell cycle arrest in human A375 cells assessed as accumulation at G1 phase at 2 uM after 24 hrs using propidium iodide staining by flow cytometry. The class given is functional. In outline: as §1
Assay [5] relates to A-375. The assay is described as follows: Cell cycle arrest in human A375 cells assessed as accumulation at sub-G0 phase at 2 uM after 24 hrs using propidium iodide staining by flow cytometry. The class given is functional. The procedure, abridged:
as §1

Assay [6] relates to A-375. The assay is described as follows: Cell cycle arrest in human A375 cells assessed as accumulation at G0/G1 phase at 1 uM after 24 hrs using propidium iodide staining by flow cytometry. The format is functional. The procedure, abridged: as §1
In assay [7] the test system is A-375. Kind of assay: Cell cycle arrest in human A375 cells assessed as accumulation at S phase at 0.5 uM after 24 hrs using propidium iodide staining by flow cytometry. The class given is functional. In outline: as §1
Assay [8] concerns A-375. Kind of assay: Cell cycle arrest in human A375 cells assessed as accumulation at S phase at 1 uM after 24 hrs using propidium iodide staining by flow cytometry. The format is functional. In outline: as §1
For assay [9], the system named is A-375. Kind of assay: Cell cycle arrest in human A375 cells assessed as accumulation at G0/G1 phase at 2 uM after 24 hrs using propidium iodide staining by flow cytometry. The class given is functional. In outline:
as §1

Assay [10] deals with A-375. Kind of assay: Cell cycle arrest in human A375 cells assessed as accumulation at G1 phase at 0.5 uM after 24 hrs using propidium iodide staining by flow cytometry. The class given is functional. In outline: as §1
In assay [11] the test system is A-375. Kind of assay: Cell cycle arrest in human A375 cells assessed as accumulation at G2/M phase at 2 uM after 24 hrs using propidium iodide staining by flow cytometry. The class given is functional. The procedure, abridged: as §1
Assay [12] deals with A-375. The assay is described as follows: Cell cycle arrest in human A375 cells assessed as accumulation at S phase at 2 uM after 24 hrs using propidium iodide staining by flow cytometry. The format is functional. In outline: as §1
The test system of assay [13] is A-375. The assay is described as follows: Cell cycle arrest in human A375 cells assessed as accumulation at G0 phase at 1 uM after 24 hrs using propidium iodide staining by flow cytometry. The class given is functional. The procedure, abridged:
as §1

The test system of assay [14] is A-375. Kind of assay: Cell cycle arrest in human A375 cells assessed as accumulation at G0/G1 phase at 0.5 uM after 24 hrs using propidium iodide staining by flow cytometry. The format is functional. The procedure, abridged:
as §1

The subject of assay [15] is A-375. The assay is described as follows: Cell cycle arrest in human A375 cells assessed as accumulation at G1 phase at 1 uM after 24 hrs using propidium iodide staining by flow cytometry. The format is functional. In outline:
as §1

In assay [16] the test system is A-375. Kind of assay: Cell cycle arrest in human A375 cells assessed as accumulation at G0 phase at 2 uM after 24 hrs using propidium iodide staining by flow cytometry. The format is functional. In outline: as §1
Another assay concerns Calf thymus DNA. The assay is described as follows: Binding affinity to calf thymus duplex-form DNA assessed as cleavage of pBR322 after 16 hrs by restriction endonuclease digestion assay in presence of BamHI. The format is nucleic-acid assay. The following applies: Bos taurus. In outline:
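pBR322 DNA (500 ng) preincubated with compound (5–30 μM) 16 h at 37 °C, then digested with BamHI (20 U) 1 h at 37 °C. Products run on 1% agarose in Tris–acetate EDTA, 80 V, 2 h. Read-out was ethidium bromide staining under UV, with an undigested and a fully digested control.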

The test system of assay [17] is A-375. The assay is described as follows: Cell cycle arrest in human A375 cells assessed as accumulation at G2/M phase at 1 uM after 24 hrs using propidium iodide staining by flow cytometry. The class given is functional. The procedure, abridged:
as §1

Assay [18] concerns A-375. Kind of assay: Cell cycle arrest in human A375 cells assessed as accumulation at sub-G0 phase at 0.5 uM after 24 hrs using propidium iodide staining by flow cytometry. The class given is functional. In outline:
as §1

SMILES strings stand for the structures.

`COc1cc2c(cc1O)N=C[C@@H]1CCCN1C2=O`: the Activity was determined as 6.45% in the assay on A-375 [1]; 3.73% in the assay on A-375 [2]; 14.41% in the assay with A-375 [3]; 67.23% with A-375 [4]; 26.75% with A-375 [5]; 88.63% in the assay with A-375 [6]. Further, the Activity stood at 79.42% in the assay with A-375 [7]; 5.03% with A-375 [8]; 77.93% in the assay on A-375 [9]; 79.42% in the assay with A-375 [10]; 8.53% in the assay with A-375 [11]; 13.54% with A-375 [12]. The Activity in the assay on A-375 [13] is 14.41%; in the assay with A-375 [14], 83.15%; with A-375 [15] it was 74.22%; in the assay on A-375 [16], 10.7%; with Calf thymus DNA, “Dose-dependent effect”; in the assay on A-375 [17], 6.34%. In addition, the Activity with A-375 [18] stood at 2.23%.
